Activity calls are given as the source filed them. The calls are words filed in the database; no cut-off is given here.

These results are taken from ChEMBL document CHEMBL4619773, “Chemoreactive-Inspired Discovery of Influenza A Virus Dual Inhibitor to Block Hemagglutinin-Mediated Adsorption and Membrane Fusion” (J Med Chem, 2020).

The target of data set [1] is Hemagglutinin (Influenza A virus (A/Puerto Rico/8/1934(H1N1))) (UniProt P03452). Kind of data set: Inhibition of Hemagglutinin in Influenza A virus (A/Puerto Rico/8/1934(H1N1)) assessed as reduction in virus-induced aggregation of chicken erythrocytes at 3.125 to 50 ug/mL incubated for 60 mins by hemagglutination assay. The method in brief:
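Hemagglutination inhibition with PR8 virus and chicken RBCs standardized per the WHO manual. Virus was serially diluted 2-fold and 1% cRBCs were added at equal volume. After 60 min at 4 °C, negative wells show a sedimented red button and positive wells stay opaque without sedimentation. Compound was tested at 3.125–50 µg/mL.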

Data set [2] relates to Influenza A virus. Kind of data set: Antiviral activity against Influenza A virus (A/Puerto Rico/8/1934(H1N1)) infected in Kunming mouse assessed as improvement in body weight at 20 to 40 ug/day dosed intranasally starting 4 hrs after viral challenge and continued for 7 days and measured up to day 14 by plaque assay. The data set is classed as functional, organism-based. Summed up: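 Groups of 10 female Kunming mice were infected intranasally with PR8 (1000 PFU/mouse) on day 0 and dosed once daily for seven days. Weight and clinical signs were recorded daily. Mice losing more than 25% of pre-infection weight were scored dead and euthanized; survivors were killed on day 14.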

For data set [3], the target named is Hemagglutinin (Influenza A virus (A/Puerto Rico/8/1934(H1N1))) (UniProt P03452). Description: Inhibition of Influenza A virus (A/Puerto Rico/8/1934(H1N1)) Hemagglutinin expressed in African green monkey Vero cells assessed as reduction in virus-induced syncytium formation at 50 ug/ml pre-treated with trypsin followed by compound addition for 15 mins and measured after 2 hrs at pH 5 by HA syncytium assay. It is filed as cell-based. The method in brief:
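Vero cells were transfected with PR8 HA plasmid (2 µg per well). At 16 h post-transfection, HA was cleaved with 5 µg/mL TPCK-trypsin for 15 min at 37 °C. Cells were pre-incubated with compound for 15 min at 37 °C, then exposed to pH 5.0 buffer containing compound for 10 min at 37 °C. After rinsing, cells were kept in 10% FBS medium for 2 h, stained, and syncytia imaged.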

A short description of data set [4]: Toxicity in Kunming mouse assessed as effect on ALT level at 5 to 10 mg/kg/day, po for 7 days. It is filed as organism-based. The note with it: in vivo, 168 h. Summed up:
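Male Kunming mice (20–25 g) received compound orally at 5 or 10 mg/kg/day, suspended in 0.5% sodium carboxymethyl cellulose, once daily for 7 days; controls received vehicle. Serum was collected under isoflurane 24 h after the last dose. AST, ALT, CR, BUN, LDH, CK and CK-MB were measured with commercial kits.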

Data set [5] deals with Neuraminidase (Influenza A virus (A/Puerto Rico/8/1934(H1N1))) (UniProt P03468). Kind of data set: Inhibition of neuraminidase in inactivated Influenza A virus (A/Puerto Rico/8/1934(H1N1)) supernatants at 12.5 to 200 ug/mL pre-incubated for 30 mins by fluorescence based assay relative to control. The method in brief:
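Inactivated PR8 virus supernatant was mixed with compound diluted in 33 mM MES ([…]) and 4 mM CaCl2 for 30 min at 37 °C. MUNANA (20 µM) was then added for 30 min at 37 °C. The reaction was stopped with 25% ethanol and 0.1 M glycine, pH 10.7. Fluorescence was read at ex 360 and em 440 nm.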

In data set [6] the test system is Influenza A virus. Kind of data set: Antiviral activity against Influenza A virus (A/Puerto Rico/8/1934(H1N1)) infected in MDCK cells by HA assay. The data set is classed as functional, organism-based. Summed up:
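MDCK cells were infected at high moi (≈3.0 PFU/cell). Virus-containing supernatants were serially diluted 2-fold and mixed with an equal volume of 1% chicken red blood cells. After 60 min at 4 °C, wells were scored for button sedimentation versus opaque agglutination to give titers.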

For data set [7], the target named is Hemagglutinin (Influenza A virus (A/Puerto Rico/8/1934(H1N1))) (UniProt P03452). Kind of data set: Inhibition of Hemagglutinin in Influenza A virus (A/Puerto Rico/8/1934(H1N1))/H1N1 pseudovirus infected in 293FT cells assessed as reduction in virus infection at 50 ug/ml pre-treated with virus before infection and measured after 48 hrs by inverted fluorescence microscopy. It is filed as cell-based. The method in brief: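 PR8 pseudoviruses (IAV-GFP) carrying wild-type HA or a mutant HA (T30N/E233D/T359A or T359A) were made in 293FT cells by co-transfecting HA, NA, HIV backbone and GFP reporter plasmids, and supernatants were harvested at 48 h. Pseudovirus was pretreated with compound at 50 µg/ml for 1 h at 37 °C before infection. Infected GFP-positive cells were viewed by fluorescence microscopy 48 h p.i.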
Sequence of Hemagglutinin (Influenza A virus (A/Puerto Rico/8/1934(H1N1))) (P03452 whole entry): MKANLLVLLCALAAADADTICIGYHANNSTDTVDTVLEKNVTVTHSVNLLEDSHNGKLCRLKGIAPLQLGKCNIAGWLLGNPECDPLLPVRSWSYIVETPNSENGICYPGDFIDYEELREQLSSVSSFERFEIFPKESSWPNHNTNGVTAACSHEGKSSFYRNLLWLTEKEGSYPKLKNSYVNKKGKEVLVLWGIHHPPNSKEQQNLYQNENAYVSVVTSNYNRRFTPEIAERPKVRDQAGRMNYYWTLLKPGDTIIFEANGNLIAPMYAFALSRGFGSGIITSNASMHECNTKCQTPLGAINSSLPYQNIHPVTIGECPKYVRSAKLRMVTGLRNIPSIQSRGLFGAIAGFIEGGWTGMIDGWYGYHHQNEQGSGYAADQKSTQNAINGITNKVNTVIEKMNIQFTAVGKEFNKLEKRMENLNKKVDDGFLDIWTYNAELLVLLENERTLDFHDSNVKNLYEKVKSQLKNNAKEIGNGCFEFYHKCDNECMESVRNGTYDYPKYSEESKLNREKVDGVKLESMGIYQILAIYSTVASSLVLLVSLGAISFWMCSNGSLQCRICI

The nature of data set [8]: Cmax in mouse at 5 mg/kg, po administered as single dose. It is filed as ADME, organism-based. On the set-up: dose 5 mg/kg, route oral. The note with it: in vivo. Summed up:
(§1)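 Male Kunming mice (20-25 g) and male Sprague Dawley rats (180-220 g) were fasted 12 h before dosing. Oral dosing was by gavage as a suspension in 0.5% sodium carboxymethyl cellulose; iv dosing was via tail vein in PEG400. Serial plasma samples were taken to 24 h, protein-precipitated with acetonitrile plus N-CH3 internal standard, and quantified by LC-MS/MS (n=3). Bioavailability = AUCoral/AUCiv.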

The nature of data set [9]: Cmax in rat at 3.5 mg/kg , po administered as single dose. It is filed as ADME, organism-based. The arrangement: dose 3.5 mg/kg, route oral. The note with it: in vivo. The method in brief:
as §1

Sequence of Neuraminidase (Influenza A virus (A/Puerto Rico/8/1934(H1N1))) (P03468 whole entry): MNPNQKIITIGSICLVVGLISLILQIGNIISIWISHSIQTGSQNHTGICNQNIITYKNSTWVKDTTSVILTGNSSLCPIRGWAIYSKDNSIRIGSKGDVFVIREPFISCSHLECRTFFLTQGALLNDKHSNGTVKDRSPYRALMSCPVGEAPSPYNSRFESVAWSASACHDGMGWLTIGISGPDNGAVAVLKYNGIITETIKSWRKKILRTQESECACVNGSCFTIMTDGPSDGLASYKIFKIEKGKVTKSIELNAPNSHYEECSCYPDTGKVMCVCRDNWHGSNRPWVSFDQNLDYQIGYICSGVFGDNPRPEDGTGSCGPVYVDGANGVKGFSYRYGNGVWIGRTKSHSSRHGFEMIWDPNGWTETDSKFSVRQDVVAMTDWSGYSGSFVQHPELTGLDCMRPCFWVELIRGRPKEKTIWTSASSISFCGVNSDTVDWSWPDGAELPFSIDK

With `CC(=O)c1cc(C)c(O)c(Cc2[nH]c3ccccc3c2Cc2c(O)c(C)cc(C(C)=O)c2O)c1O`, the inhibition result in data set [1], in data set [3] and in data set [7] was “Active” in each case. Further, the outcome with Influenza A virus [2] was Active. Besides, the Activity result in data set [4] is “Non-Toxic”; in the data set on Influenza A virus [6], “Dose-dependent effect”. Also, the inhibition (as a rule, the percentage by which the read-out fell short of the control) in data set [5] was less than 15%. The Cmax – broadly, the highest concentration seen after dosing – in [8] is 16 ng/mL; in data set [9], 287 ng/mL.
